# Bioassay records as filed in PubChem BioAssay.
# An excerpt weighted towards active compounds, which were near 1.8% of everything screened.
# TLR4 MyD88 comp: inhibitors of TLR4-MyD88 association in cells, primary screen, cell-based, HeLa CL3-4, BLA complementation, FRET ratio; inhibition, % at 8.4 µM; AID 861, 2007; 200,000 compounds, 0.18% hits; Toll-like receptor 4 (Homo sapiens) + Myeloid differentiation primary response protein …; HeLa CL3-4 TLR4/MyD88 BLA complementation; in the data active = inhibition above about 25%;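 also: 0% = vehicle and 100% = reference inhibitor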
# TLR9-MyD88 block: inhibitors of TLR9-MyD88 association in cells, primary screen, cell-based, CHO, BLA complementation, fluorescence | inhibition, % at 4.98 µM | AID 504734, 2011 | CCF4 FRET ratio | Toll-like receptor 9 (Homo sapiens) + Myeloid differentiation primary response protein … | 340,000 compounds, 0.21% hits;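 active = inhibition above the mean over all tested compounds plus 3 SD, cut at about 21% in these data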;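 also: 0% = DMSO only wells and 100% = clavulanate BLA inhibitor control wells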
# NOD2-RIPK2 inh: NOD2-RIPK2 binding disruptors in cells, primary screen, fluorescence, CHO cells, BLA complementation; CCF4 ratio; inhibition, % at 4.98 µM; 360,000 compounds, 0.38% hits; in the data active = inhibition above about 21%;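 also: 0% = vehicle only and 100% = reference blocker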
# MC4R ag barr: MC4R agonists recruiting beta-arrestin, primary screen, cell-based, luminescence, agonist arm of biased-ligand search | Melanocortin receptor 4 (Homo sapiens), P32245 | U2OS MC4R beta-arrestin complementation; percent of melanotan II response, DMSO zero | activation, % at 8.9 µM | 360,000 compounds, 0.98% hits | AID 540308, 2011;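 active = activation above a per-plate cutoff, the mean activation of sample wells on that plate plus 3 SD, cut at about 8% in these data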
# MC4R antagonist: MC4R antagonists of cAMP signaling, primary screen, cell-based, TR-FRET, antagonist arm of biased-ligand search; MC4R-expressing cells, MTII-stimulated cAMP, LANCE TR-FRET; 360,000 compounds, 0.48% hits; Melanocortin receptor 4 (Homo sapiens), P32245; AID 540295, 2011; inhibition, % at 6.5 µM;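 active = inhibition above its plate's cutoff, the mean of tested wells on that plate plus 3 SD, cut at about 29% in these data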;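 also: 0% = Melanotan II alone and 100% = Melanotan II plus saturating MCL0020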
#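 Material – human MC4R-expressing U2OS cells · Repeats – no replicates · Detection – TR-FRET with Eu-cAMP and labeled anti-cAMP, 671 nm · Times – compound 30 min, challenge 1 h, detection 1 h · Compound – single nominal compound dose of 6.5 µM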
# U2OS cAMP counter: nonselective cAMP signaling inhibitors, parental cells, counter-screen for MC4R biased antagonist project, cell-based, TR-FRET, U2OS, forskolin, triplicate; 1,600 compounds, 26% hits; LANCE TR-FRET; inhibition, % at 6.5 µM; shares compounds with MC4R antagonist;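 active = mean inhibition over triplicates above the low-control well mean plus 3 SD, set per campaign, cut at about 13% in these data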;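 also: signal is single emission at 671 nm which falls as cellular cAMP rises; 0% = forskolin-stimulated wells and 100% = buffer without forskolin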
# MC4R cAMP antag: MC4R cAMP antagonists, retest, confirmation, cell-based, TR-FRET; shares compounds with MC4R antagonist; MC4R-expressing cells, MTII-stimulated cAMP; inhibition, % at 6.5 µM; 1,600 compounds, 27% hits; in the data active = inhibition above about 29%;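 also: 0% = agonist stimulated wells alone and 100% = agonist stimulated wells plus saturating reference antagonist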
# An asterisk follows results filed as active; · = not tested or not shown; ! = not active in a repeat.
SMILES,TLR4 MyD88 comp,TLR9-MyD88 block,NOD2-RIPK2 inh,MC4R ag barr,MC4R antagonist,U2OS cAMP counter,MC4R cAMP antag
CC(C)(C)OC(=O)C(Oc1ccccc1[N+](=O)[O-])C(=O)OC(C)(C)C,·,·,-6,·,·,·,·
COc1cccc(CNC(=O)c2ccc(NC(=O)C3=CSCCO3)cc2)c1,·,1,-2,1,-4,·,·
O=C(CCl)NNC(=O)c1c(O)c2ccccc2[nH]c1=O,·,-3,-9,0,31*,-1,-3
CN(C)CCOc1ncnc2c1oc1ccccc12,0,-1,6,0,7,·,·
CC(=O)n1cc(N(C(=O)CCl)c2ccc(C)cc2)c2ccccc21,·,5,4,17*,46*,-21,45*
O=C1c2[nH]nc(-c3ccccc3O)c2C(c2cccc(Cl)c2)N1Cc1ccco1 (centres undefined),-1,2,6,6,-8,·,·
O=C(c1cccc([N+](=O)[O-])c1)c1ccc2[nH]c(=O)[nH]c2c1,·,2,-3,-2,8,·,·
COc1cc(NC(=O)c2csc(-c3ccncc3)n2)cc(C(=O)Nc2cccc(C(F)(F)F)c2)c1,·,-12,-10,2,39*!,0,4
COc1cccc(OC)c1C(=O)NC(=O)Nc1c(C)cccc1C,·,-11,-3,-2,29*,0,0
COc1cccc(Nc2nc(-c3sc(C)nc3C)cs2)c1,·,-2,7,1,29*,0,6
Cc1ccc(-c2ccc(=O)n(CC(=O)N3CCN(c4cccc(C)c4)C(C)C3)n2)cc1 (centres undefined),-9,-3,10,7,17,·,·
COc1ccc(N2CCN(C(=O)CCCNC(=O)Cn3cnc4sc(C)c(C)c4c3=O)CC2)cc1,·,-1,-11,-2,9,·,·
CCCCN1C(=O)c2ccc(C(=O)OCC(=O)N3CCN(c4ccccc4)CC3)cc2C1=O,·,6,-10,-1,5,·,·
Cc1coc2c(C)c3oc(=O)c(CCC(=O)N[C@@H](C)C(=O)N[C@@H](Cc4ccccc4)C(=O)O)c(C)c3cc12,·,2,-9,0,4,·,·
Cc1ccc(CC(=O)N2CCN(c3cccc(C(F)(F)F)c3)CC2)cc1,-3,-5,-5,3,33*,-1,0
O=C(COc1cccc2c1CCNC2=O)Nc1ccc(Cl)cc1,·,-18,-3,-4,29*,5,0
CCOC(=O)C1=C(O)/C(=C/c2ccc(OCC(=O)O)c(OCC)c2)SC1=Nc1ccc(C)cc1,-7,4,6,0,29*,-6,-2
Cc1cccc(NC(=O)[C@H](Cc2ccccc2)NC(=O)OCc2ccccc2)c1,-12,-8,-3,3,7,·,·
Cn1sc2ccccc2c1=O,·,1,2,-1,-5,·,·
CC1(C)CC(=O)C(C=NCCN2CCN(C3CC(=O)N(c4ccc(Br)cc4)C3=O)CC2)=C(O)C1 (centres undefined),-1,·,1,3,33*,-4,-19
CO/N=C/c1ccc(Sc2ccc(C)cc2)c([N+](=O)[O-])c1,13,-4,-18,-1,29*,-2,-12
Cn1c(CNc2nc3ccccc3n2CCN2CCCCC2)nc2ccccc21,-7,5,3,0,0,·,·
COc1ccc(-c2cc(C(=O)Nc3cc(OC)cc(C(=O)Nc4cccc(C(F)(F)F)c4)c3)[nH]n2)cc1,·,-4,4,7,31*!,6,19
CC(C)(C)NC(=O)N1CCn2cccc2C1c1ccccc1F (centres undefined),-4,-6,-1,1,30*,4,1
CN(C(=O)COC(=O)CNC(=O)c1ccc(Cl)cc1Cl)c1ccccc1,1,1,-6,-1,30*,12,23
SMILES,TLR4 MyD88 comp,TLR9-MyD88 block,NOD2-RIPK2 inh,MC4R ag barr,MC4R antagonist,U2OS cAMP counter,MC4R cAMP antag
CCOc1ccc(-c2nnc3ccc(SCC(=O)N4CCN(c5ccccc5)CC4)nn23)cc1,·,-1,-1,0,32*,3,4
Cc1nn(-c2ccccc2)c(Cl)c1/C=N/NC(=O)c1ccncc1,·,-2,-9,1,1,·,·
CC(C)CCN1C(=O)c2ccc(C(=O)N3CCCCC3)cc2C1=O,·,2,4,0,1,·,·
O=C(c1c(F)c(F)c(F)c(F)c1F)N1CCc2ccccc21,-1,-4,-1,-1,33*,17*,27
COc1ccccc1-n1c(SCC(=O)c2ccc(O)cc2O)nc2cc([N+](=O)[O-])ccc21,-10,5,-2,-4,3,·,·
CSCCC(NC(=O)c1ccc([N+](=O)[O-])cc1Cl)C(=O)OCC(=O)NC1CCCC(C)C1C (centres undefined),4,2,0,2,33*,17*,40*
COc1ccc(NC(=S)N2CCN(C(c3ccccc3)c3ccccc3)CC2)cc1OC,-6,4,2,-2,29*,3,1
CC(=O)n1cc([C@H]2C=C(C(=O)Nc3ccccc3)O[C@@H](OCc3ccc(CO)cc3)C2)c2ccccc21,-6,-6,0,-1,31*,1,12
COc1ccc(-c2cn(CCC(=O)NCc3ccc(C)cc3)c(CCN)n2)cc1,·,-2,5,1,9,·,·
O=C(O)c1cc(-c2ccc(Cl)s2)nc2ccccc12,6,1,1,1,34*,12,28
CC1CCCCC1NC(=O)/C(C#N)=C/c1ccccc1F (centres undefined),2,-4,6,-2,35*,5,14
Cc1ccc(NC(=O)c2cncc(Br)c2)cc1S(=O)(=O)N(C)C,-10,-2,4,2,29*,6,-3
O=C(Nc1cc(Cl)ncn1)c1ccccc1,·,·,6,0,30*,17*,38*
CCOc1ccc(C2C=C(c3ccccc3)Nc3nnnn32)cc1 (centres undefined),4,19,1,2,2,·,·
